Screening results deposited in PubChem by several laboratories.
STAT3 blocker – IL-6 driven STAT3 reporter inhibitors, primary screen, U3A cells, luciferase, luminescence, MLSCN library. IL-6 STAT3-luciferase reporter; host cell line lacks STAT1. 190,000 compounds, 0.89% hits. inhibition, % at 5.5 µM. AID 862, 2007;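 active = inhibition above the mean inhibition across all screened compounds plus 3 SD, cut at about 44% in these data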;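 also: 0% = DMSO only wells and 100% = 100 µM nifuroxazide control wells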
STAT1 activator – STAT1 signaling activators, primary screen, cell-based, HTS, luciferase reporter. NIH 3T3 STAT1-luciferase reporter, IFN-gamma, luminescence; 100% = IFN-gamma alone, no compound. activation (% of control), % at 5.5 µM. 200,000 compounds, 2.6% hits;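 active = activation above the screen-wide mean activation plus 3 SD, cut at about 130% in these data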;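 also: raw ratio to IFN-gamma control signal so 100% means no change and 0% no light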
APP 5'UTR act – activators of APP 5'UTR luciferase reporter, primary screen, SH-SY5Y cells. SH-SY5Y APP 5'UTR luciferase reporter, luminescence; zero percent = DMSO vehicle wells. activation, % at 2 µM. 190,000 compounds, 1% hits. AID 1276, 2008;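 active = activation above a set limit, based on mean plus 3 SD of controls, cut at about 140% in these data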
STAT1 blocker – STAT1 signaling inhibitors, primary screen, cell-based, HTS, luciferase reporter | NIH 3T3 STAT1-luciferase reporter, IFN-gamma, luminescence | inhibition, % at 5.5 µM | 200,000 compounds, 0.35% hits | AID 920, 2007;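 active = inhibition above a set limit, the mean inhibition across all tested compounds plus 3 SD, cut at about 34% in these data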;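 also: 0% = IFN-gamma with DMSO and 100% = IFN-gamma with 300 µM nifuroxazide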
NF-kB neuron act – activators of NF-kB expression in neurons, primary screen, cell-based, HTS; human neuronal cells, NF-kB reporter expression; active compounds read high; fold change at 12.5 µM; 190,000 compounds, 1.6% hits; in the data active = fold change above about 3.3
STAT3 activator – IL-6 driven STAT3 reporter potentiators, primary screen, U3A cells, luciferase, luminescence, MLSCN library; IL-6 STAT3-luciferase reporter; 100% = signal with IL-6 EC80 alone; activation (% of control), % at 5.6 µM; 190,000 compounds, 0.91% hits;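 active = activation above the screen-wide mean of compound activation plus 3 SD, cut at about 130% in these data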;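 also: 0% = background luminescence of wells with medium and substrate only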
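Test system: Human STAT1-deficient U3A cells with stable STAT3-luciferase reporter | Also added: Interleukin-6, 33 ng/mL | Timing: Compound pre-incubation 1 h before IL-6, then 6 h stimulation at 37 °C | Technique: Luciferase reporter luminescence | Read-out: Percent of IL-6-only median luminescence | Benchmarks: IL-6-only wells as 100% reference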
* marks the source's active call; other numbers are inactive results; . = no result shown. Sampled rows, rich in hits. Any-hit rate of the full collection: about 4.9%.

SMILES	STAT3 blocker	STAT1 activator	APP 5'UTR act	STAT1 blocker	NF-kB neuron act	STAT3 activator
CN1CCS/C1=C/C=C1\SC(=S)N(CC(=O)O)C1=O	10	102	3	-3	0.86	95
O=C(Cc1ccccc1)Nc1ccc2c(c1)CCC2	-2	133*	32	-38	2	110
COc1ccc(NC(=O)/C=C/c2ccco2)cn1	8	126	69	-27	2.3	93
Nc1ccc2oc(-c3cccc4ccccc34)nc2c1	18	112	-49	-13	0.59	88
O=C1CCN(c2ccc([N+](=O)[O-])cc2F)CC1	16	103	-4	-4	1.2	92
Cc1ccc2nc3sc(C(=O)NCc4ccco4)c(N)c3cc2c1	40	139*	179*	-40	3.7*	70
CCOC(=O)c1sc2nc3n(c(=O)c2c1C)CCCCC3	18	133*	-2	-36	2.5	91
N#CC1=C(N)OC2=C(CCc3ccccc32)C1c1ccccc1 (configuration not stated)	-10	104	-96	-5	4.7*	113
Cc1ccc(Nc2nc(N)c([N+](=O)[O-])c(NCc3ccco3)n2)cc1C	-1	139*	50	-44	1.2	99
CCCCn1cnc(C(=O)OCC)c1N	1	101	0	-1	1.7	98
COc1ccc2nc(NC(=O)CCc3cc(OC)c(OC)c(OC)c3)sc2c1	10	98	0	0	0.6	98
O=C(NCc1cc(Br)cc(Br)c1OC(=O)c1ccccc1[N+](=O)[O-])c1ccccc1	7	94	-4	7	1.1	96
O=C(/C=C/c1ccc2c(c1)OCO2)Nc1ccc(Cl)cn1	31	132*	162*	-32	3	77
C=CCOC(=O)c1[nH]c2c(c1C)C(=O)CC(c1cc(OC)c(OC)c(OC)c1)C2 (configuration not stated)	46*	61	12	42*	0.71	63
CCCOc1ccc2cc(-c3ccccn3)c(=O)oc2c1	98*	65	123	39*	1.2	21
O=C(CCNC(=O)c1ccc(Cl)cc1)Nc1c(F)c(F)cc(F)c1F	19	87	-14	14	1.2	83
Cc1ccccc1-c1cc(-c2ccccc2O)n[nH]1	-28	99	158*	1	7.7*	126
CC1(C)CC2(CCO1)OC(=O)CC2C(=O)Nc1ccccc1Cl (configuration not stated)	3	106	-7	-9	0.99	103
CCOC(=O)CN1C(=O)N[C@H](c2ccc(Br)cc2)C(C(C)=O)=C1C	-8	97	1	3	1.2	104
Cn1c(Cl)c(C(=O)Nc2ccccc2)c2ccccc21	-72	99	17	1	1.2	158*
CN(Cc1ccccc1)CC(O)COc1ccc(CNCc2ccc(Cl)s2)cc1 (configuration not stated)	-3	96	-13	2	0.88	107
Cc1cc(C(=O)CSc2nnc3ccccn23)c(C)n1-c1ccccc1	96*	41	-20	67*	0.41	18
Cc1ccc(S(=O)(=O)CCNC(=O)Cc2ccc(Cl)cc2)cc1	5	100	3	-3	1.3	100
CC1=CC(C2CC(=O)N(c3ccc(C)cc3)C2=O)CC2C(=O)N(c3ccc(C)cc3)C(=O)C12 (configuration not stated)	9	90	-9	9	1.1	94
Oc1c(C=NCc2ccccc2)sc2ccccc12	-2	143*	11	-48	3.5*	103
SMILES	STAT3 blocker	STAT1 activator	APP 5'UTR act	STAT1 blocker	NF-kB neuron act	STAT3 activator
CC(=O)c1cnn(-c2nc3c(C)cccc3s2)c1C	-27	120	0	-21	3.9*	123
Cc1ccc(OCCn2cnc3ccccc3c2=O)c([N+](=O)[O-])c1	-11	136*	105	-40	1.9	118
S=C(NCCCN1CCOCC1)Nc1ccc(-c2nc3ccccc3[nH]2)cc1	4	105	18	-9	0.99	101
NNC(=O)/C(=C/c1cccs1)NC(=O)c1ccccc1Cl	-1	100	-20	-2	0.94	104
Cc1c(/C=N\NC(=O)c2c[nH]c3ccccc23)cnn1C	11	118	27	-24	1.3	95
O=C(NC(=S)Nc1ccc(Cl)cn1)c1cccs1	-48	194*	186*	-105	4*	151*
Cc1ccc(NCCC(=O)c2cccs2)cc1C	-4	143*	82	-49	1.6	107
CN(C)C(=O)CSc1cccc2cccnc12	4	105	-11	-5	5.1*	96
COc1ccccc1N1CCN(C2CCN(C(=O)COc3ccccc3)CC2)CC1	5	95	1	3	0.92	100
Cc1ccc(Nc2nc(-c3ccc(O)c(O)c3)cs2)nc1	21	136*	-6	-42	9.4*	85
Oc1ccc(/C=N/NC(=S)Nc2cccnc2)cc1O	6	104	15	-4	1.4	94
CCOc1ccc(S(=O)(=O)NC(C)C)cc1C(N)=O	-2	98	5	2	0.93	103
N#Cc1ccccc1NC(=O)c1ccc(-c2ccccc2Cl)o1	8	138*	45	-46	2.1	94
CCn1cc(CN2CCN(CCc3ccccc3)C(CCO)C2)c(C)n1 (configuration not stated)	5	108	17	-10	0.82	97
CCCCN1CCc2c([nH]c3ccccc23)C1=O	4	137*	37	-39	1.9	102
O=C(CCc1nnc(COc2ccccc2)o1)NCc1ccccc1C(F)(F)F	-4	110	7	-13	1.3	107
CN1CCN(c2ccc(C(=O)c3ccc(F)cc3)cc2)CC1	-5	136*	75	-39	2.7	112
Cc1ccc(C(=O)/C=C/Nc2ccccn2)cc1	109*	24	115	84*	.	12
CCN=c1scc(C)n1/N=C/c1cc(Br)c(O)c(OC)c1	11	102	22	-4	1.1	99
Cc1ccc(N=Nc2c(N)n(-c3ccccc3)[nH]c2=O)cc1	-12	139*	26	-44	4.2*	111
CC(=O)N1CCOCCOCCN(C(C)=O)CCOCC1	7	107	8	-9	1.1	96
